Results from ChEMBL document CHEMBL3421537, “Synthesis and biological evaluation of nitrated 7-, 8-, 9-, and 10-hydroxyindenoisoquinolines as potential dual topoisomerase I (Top1)-tyrosyl-DNA phosphodiesterase I (TDP1) inhibitors” (J Med Chem, 2015).
Activity calls are given as the source filed them.

Key:
[1] = target: T1, DNA topoisomerase 1 (Homo sapiens) (UniProt P11387); assay: Inhibition of human recombinant Top1 expressed in baculovirus-infected insect Sf9 cells using 3'-[32P]-end-labeled 117 bp DNA as substrate assessed as inhibition of DNA cleavage after 20 mins by PAGE analysis relative to 1 uM camptothecin
T1 sequence (whole entry): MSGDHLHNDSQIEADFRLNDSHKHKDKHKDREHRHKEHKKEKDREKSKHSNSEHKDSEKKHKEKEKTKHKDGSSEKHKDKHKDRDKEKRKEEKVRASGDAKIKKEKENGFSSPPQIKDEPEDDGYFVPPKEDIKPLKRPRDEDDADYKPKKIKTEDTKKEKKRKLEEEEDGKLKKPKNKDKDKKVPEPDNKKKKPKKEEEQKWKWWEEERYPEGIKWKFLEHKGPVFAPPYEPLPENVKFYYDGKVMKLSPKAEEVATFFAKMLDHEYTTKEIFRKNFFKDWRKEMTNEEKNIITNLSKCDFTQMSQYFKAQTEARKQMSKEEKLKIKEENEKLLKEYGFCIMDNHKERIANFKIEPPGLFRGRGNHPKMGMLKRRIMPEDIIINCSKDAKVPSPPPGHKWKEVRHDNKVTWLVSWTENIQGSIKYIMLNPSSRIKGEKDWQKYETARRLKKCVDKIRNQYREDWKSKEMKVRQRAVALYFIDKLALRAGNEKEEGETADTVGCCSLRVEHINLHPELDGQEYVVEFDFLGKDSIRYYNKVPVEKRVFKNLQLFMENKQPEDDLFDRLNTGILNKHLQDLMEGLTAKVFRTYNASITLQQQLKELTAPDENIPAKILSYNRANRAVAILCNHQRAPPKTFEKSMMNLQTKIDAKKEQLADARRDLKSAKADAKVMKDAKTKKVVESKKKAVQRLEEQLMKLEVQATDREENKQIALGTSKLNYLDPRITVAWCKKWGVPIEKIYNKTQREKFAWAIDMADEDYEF
How it was run: (§1)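 About 2 nM 3′-[32P]-end-labeled 117-bp DNA (Klenow fill-in with [α32P]dGTP) incubated with recombinant Top1 and compound for 20 min at room temperature. Stopped with 0.5% SDS, run on 20% denaturing PAGE, read by phosphorimager. Cleavage bands scored visually against 1 μM camptothecin on a 0 to +++++ scale.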

[2] = target: Tyrosyl-DNA phosphodiesterase 1 (Homo sapiens, UniProt Q9NUW8); assay: Inhibition of human recombinant TDP1 assessed as hydrolysis of N14Y to N14P after 15 mins by PAGE analysis
Tyrosyl-DNA phosphodiesterase 1, sequence (Q9NUW8 whole entry): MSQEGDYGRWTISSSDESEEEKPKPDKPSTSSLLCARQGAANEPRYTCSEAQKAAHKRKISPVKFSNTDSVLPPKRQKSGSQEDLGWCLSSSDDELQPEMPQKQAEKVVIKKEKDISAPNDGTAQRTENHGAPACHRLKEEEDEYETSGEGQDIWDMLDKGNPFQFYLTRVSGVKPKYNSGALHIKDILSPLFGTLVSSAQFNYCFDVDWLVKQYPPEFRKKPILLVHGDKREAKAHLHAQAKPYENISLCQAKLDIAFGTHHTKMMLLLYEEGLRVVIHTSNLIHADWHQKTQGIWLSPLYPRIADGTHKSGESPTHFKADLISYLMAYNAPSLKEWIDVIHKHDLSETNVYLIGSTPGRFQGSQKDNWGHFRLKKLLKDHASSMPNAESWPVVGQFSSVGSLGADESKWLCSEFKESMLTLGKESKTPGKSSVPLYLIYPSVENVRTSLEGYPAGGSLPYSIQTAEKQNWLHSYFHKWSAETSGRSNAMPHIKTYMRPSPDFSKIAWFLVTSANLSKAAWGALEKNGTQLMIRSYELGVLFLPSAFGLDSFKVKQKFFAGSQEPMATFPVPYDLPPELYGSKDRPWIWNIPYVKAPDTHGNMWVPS

SF-539 = assay: Cytotoxicity against human SF539 cells; assay type: functional
How it was run: (§2)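 NCI-60 screen (NCI-DTP): one-dose prescreen at 10 μM, then five concentrations from 100 μM to 10 nM for compounds passing the cutoff. GI50 (50% growth inhibition) interpolated from the five-dose data. Single determination.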

[3] = Cytotoxicity against human UACC62 cells; assay type: functional; conditions: UACC-62; how it was run: as §2
DU-145 = assay: Cytotoxicity against human DU145 cells; assay type: functional; how it was run: as §2
[4] = Cytotoxicity against human HCT116 cells; assay type: functional; conditions: HCT-116; how it was run: as §2
SN12C = assay: Cytotoxicity against human SN12C cells; assay type: functional; how it was run: as §2
[5] = Cytotoxicity against human OVCAR3 cells; assay type: functional; conditions: OVCAR-3; how it was run: as §2
MCF7 = assay: Cytotoxicity against human MCF7 cells; assay type: functional; how it was run: as §2
HOP-62 = assay: Cytotoxicity against human HOP62 cells; assay type: functional; how it was run: as §2
[6] = target: T1, DNA topoisomerase 1 (Homo sapiens); assay: Inhibition of human recombinant Top1 expressed in baculovirus-infected insect Sf9 cells using 3'-[32P]-end-labeled 117 bp DNA as substrate assessed as inhibition of DNA cleavage after 20 mins by PAGE analysis; how it was run: as §1

Compound	inhibition [1]	IC50 [2] [µM]	GI50 (SF-539) [nM]	GI50 [3] [nM]	GI50 (DU-145) [nM]	GI50 [4] [nM]	GI50 (SN12C) [nM]	GI50 [5] [nM]	GI50 (MCF7) [nM]	GI50 (HOP-62) [nM]	inhibition [6]	inhibition [2]
O=C1c2cc(O)ccc2-c2c1c1ccc([N+](=O)[O-])cc1c(=O)n2CCCN1CCOCC1	Active	> 111	< 10	< 10	< 10	< 10	< 10	< 10	< 10	< 10		
O=C1c2c(O)cccc2-c2c1c1ccc([N+](=O)[O-])cc1c(=O)n2CCCn1ccnc1	75%	> 111	150	180	130	130	170	230	56	81	Dose-dependent effect	
NCCCn1c2c(c3ccc([N+](=O)[O-])cc3c1=O)C(=O)c1c(O)cccc1-2	75%		1700	2500	1200	470	3400	2900	250	1900		
COc1cc2c(cc1O)C(=O)c1c-2n(CCCN2CCOCC2)c(=O)c2cc([N+](=O)[O-])ccc12	50%	> 111	< 10	< 10	< 10	< 10	< 10		< 10	< 10		Dose-dependent effect
COc1cc2c(cc1O)C(=O)c1c-2n(CCCN)c(=O)c2cc([N+](=O)[O-])ccc12	50%		< 10	< 10	< 10	< 10	< 10	27	< 10	< 10		Dose-dependent effect
O=C1c2c(O)cccc2-c2c1c1ccc([N+](=O)[O-])cc1c(=O)n2CCCN1CCOCC1	50%	> 111	200	390		550		29000	64	12000	Dose-dependent effect	
NCCCn1c2c(c3ccc([N+](=O)[O-])cc3c1=O)C(=O)c1ccc(O)cc1-2	75%		210		350	220		270	120			
COc1cc2c(cc1O)C(=O)c1c-2n(CCCN2CCOCC2)c(=O)c2cc(OC)c(OC)cc12		> 111										
NCCCn1c2c(c3ccc([N+](=O)[O-])cc3c1=O)C(=O)c1cc(O)ccc1-2	Active		30	41	52	78	46	220	26	56		
O=C1c2ccc(O)cc2-c2c1c1ccc([N+](=O)[O-])cc1c(=O)n2CCCn1ccnc1	75%	> 111	< 10	< 10	< 10	< 10	< 10	23	< 10		Dose-dependent effect	
COc1cc2c(cc1O)-c1c(c3ccc([N+](=O)[O-])cc3c(=O)n1CCCN)C2=O	50%		660	950	430	150	450	1700	170	470		Dose-dependent effect
COc1cc2c(cc1O)-c1c(c3ccc([N+](=O)[O-])cc3c(=O)n1CCCn1ccnc1)C2=O	50%		49		51	71	51	320	20	85		
COc1cc2c(cc1O)-c1c(c3ccc([N+](=O)[O-])cc3c(=O)n1CCCN1CCOCC1)C2=O	50%	> 111	130	39	110		63	720	35	79		
O=C1c2cc(O)ccc2-c2c1c1ccc([N+](=O)[O-])cc1c(=O)n2CCCn1ccnc1	75%	> 111	< 10	< 10	< 10	< 10	< 10	19	< 10	< 10		
O=C1c2ccccc2-c2c1c1ccccc1c(=O)n2CCCNCCCNCCCn1c2c(c3ccccc3c1=O)C(=O)c1ccccc1-2												Dose-dependent effect
COc1cc2c(cc1O)C(=O)c1c-2n(CCCn2ccnc2)c(=O)c2cc(OC)c(OC)cc12		> 111										
O=C1c2cccc(O)c2-c2c1c1ccc([N+](=O)[O-])cc1c(=O)n2CCCN1CCOCC1	50%	> 111										
NCCCn1c2c(c3ccc([N+](=O)[O-])cc3c1=O)C(=O)c1cccc(O)c1-2	50%											
COc1cc2c(cc1O)-c1c(c3cc(OC)c(OC)cc3c(=O)n1CCCn1ccnc1)C2=O		> 111										
O=C1c2ccc(O)cc2-c2c1c1ccc([N+](=O)[O-])cc1c(=O)n2CCCN1CCOCC1	Active	> 111	21	20	34	26	36	41	< 10	25	Dose-dependent effect	
O=C1c2cccc(O)c2-c2c1c1ccc([N+](=O)[O-])cc1c(=O)n2CCCn1ccnc1	75%	> 111										
COc1cc2c(cc1O)C(=O)c1c-2n(CCCn2ccnc2)c(=O)c2cc([N+](=O)[O-])ccc12	20%	> 111	< 10	< 10	< 10	< 10	< 10	< 10	< 10	< 10		Dose-dependent effect
